Assay results: ChEMBL document CHEMBL5252514, “Conopeptide-Derived κ-Opioid Agonists (Conorphins): Potent, Selective, and Metabolic Stable Dynorphin A Mimetics with Antinociceptive Properties” (J Med Chem, 2016)
Where a SMILES comes first, the peptide text is derived from it.

Target: Kappa-type opioid receptor (Homo sapiens, UniProt P41145)
Test: Displacement of [3H]U69593 from human kappa opioid receptor expressed in CHO-K1 cells incubated for 1 hr by 1450 microbeta scintillation counter analysis
Assay type: cell-based
How it was run: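 Membranes from transiently KOR-transfected CHO-K1 cells (~2 µg/well) used in SPA with 3H-U69,593 (1 nM). Competitor ranged 1 pM–10 µM in 50 mM Tris-HCl pH 7.4, 5 mM MgCl2, 0.1% BSA. Incubated 1 h at room temperature with shaking. Nonspecific binding defined with 10 µM dynorphin A. Sigmoidal dose-response fit; at least three independent experiments in triplicate.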

Kappa-type opioid receptor, sequence (P41145 whole entry): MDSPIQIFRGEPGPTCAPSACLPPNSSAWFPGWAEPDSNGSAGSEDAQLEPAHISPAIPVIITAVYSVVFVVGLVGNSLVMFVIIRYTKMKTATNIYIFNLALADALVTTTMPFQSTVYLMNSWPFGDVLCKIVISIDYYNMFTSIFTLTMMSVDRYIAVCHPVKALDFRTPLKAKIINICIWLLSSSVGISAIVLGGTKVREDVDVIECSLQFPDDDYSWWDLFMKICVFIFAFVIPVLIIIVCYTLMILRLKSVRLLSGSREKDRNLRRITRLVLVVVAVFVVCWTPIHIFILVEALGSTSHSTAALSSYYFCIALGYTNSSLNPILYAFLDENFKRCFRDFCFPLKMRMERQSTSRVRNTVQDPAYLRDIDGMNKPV

Structure (SMILES)	Ki [nM]
N=C(N)NCCC[C@@H](NC(=O)[C@@H](CCCNC(=N)N)NC(=O)[C@@H]1CCCN1C(=O)c1ccccc1)C(=O)N[C@@H](CC(N)=O)C(=O)N[C@@H](CC1CCCCC1)C(=O)N[C@H]1CSSC[C@@H](C(N)=O)NC1=O	0.61
CC[C@H](C)[C@H](NC(=O)[C@H](CCC(N)=O)NC(=O)[C@H](CCCNC(N)=O)NC(=O)[C@H](CCCNC(=N)N)NC(=O)[C@@H]1CSSC[C@H](NC(=O)[C@@H](N)CC(N)=O)C(=O)N1)C(=O)NC1CSSC[C@@H](C(N)=O)NC1=O (single isomer, unassigned)	387
CC[C@H](C)[C@@H]1NC(=O)[C@H](CCC(N)=O)NC(=O)[C@H](CCCNC(=N)N)NC(=O)[C@H](CCCNC(=N)N)NC(=O)[C@@H]2CSSC[C@H](NC1=O)C(=O)N[C@H](C(N)=O)CSSC[C@H](NC(=O)[C@@H](N)CC(N)=O)C(=O)N2 (HELM PEPTIDE1{N.C.C.R.R.Q.I.C.C.[am]}$PEPTIDE1,PEPTIDE1,2:R3-9:R3|PEPTIDE1,PEPTIDE1,3:R3-8:R3$$$V2.0)	580
N=C(N)NCCC[C@@H](NC(=O)c1ccc(F)cc1)C(=O)N[C@H](CCCNC(=N)N)C(=O)N[C@@H](CCC(N)=O)C(=O)N[C@@H](CC1CCCCC1)C(=O)N[C@H]1CSSC[C@@H](C(N)=O)NC1=O	5.4
N=C(N)NCCC[C@@H](NC(=O)[C@@H](CCCNC(=N)N)NC(=O)[C@@H]1CCCN1C(=O)c1ccccc1)C(=O)N[C@@H](CCC(N)=O)C(=O)N[C@@H](CC1CCCCC1)C(=O)N[C@H]1CC(=O)NC[C@@H](C(N)=O)NC1=O	233
CC[C@H](C)[C@@H]1NC(=O)[C@H](CCC(N)=O)NC(=O)[C@H](CCCNC(=N)N)NC(=O)[C@H](CCCNC(=N)N)NC(=O)[C@@H]2CSSC[C@@H](C(N)=O)NC(=O)[C@H](CSSC[C@H](NC(=O)[C@@H](N)CC(N)=O)C(=O)N2)NC1=O (HELM PEPTIDE1{N.C.C.R.R.Q.I.C.C.[am]}$PEPTIDE1,PEPTIDE1,2:R3-8:R3|PEPTIDE1,PEPTIDE1,3:R3-9:R3$$$V2.0)	1470
N=C(N)NCCC[C@@H](NC(=O)[C@@H](CCCNC(=N)N)NC(=O)[C@@H]1CCCN1C(=O)c1ccccc1)C(=O)N[C@@H](CCC(N)=O)C(=O)N[C@@H](CC1CCCCC1)C(=O)N[C@H]1CSS[C@H]2C[C@@H](C(N)=O)N(C2)C1=O	208
N=C(N)NCCC[C@@H](NC(=O)[C@@H](CCCNC(=N)N)NC(=O)[C@@H]1CCCN1C(=O)c1ccccc1)C(=O)N[C@@H](CCC(N)=O)C(=O)N[C@@H](CC1CCCCC1)C(=O)N[C@H]1CSCSC[C@@H](C(N)=O)NC1=O	15.8
N=C(N)NCCC[C@@H](NC(=O)[C@@H](CCCNC(=N)N)NC(=O)[C@@H]1CCCN1C(=O)c1ccccc1)C(=O)N[C@@H](CO)C(=O)N[C@@H](CC1CCCCC1)C(=O)N[C@H]1CSSC[C@@H](C(N)=O)NC1=O	0.42
N=C(N)NCCC[C@H](NC(=O)[C@@H]1CCC(=O)N1)C(=O)N[C@@H](CCCNC(=N)N)C(=O)N[C@@H](CCC(N)=O)C(=O)N[C@@H](CC1CCCCC1)C(=O)N[C@H]1CCCCN(CC(N)=O)C1=O (HELM PEPTIDE1{[Glp].R.R.Q.[Cha].[NC(=O)CN1CCCC[C@H](N[*:1])C1=O]}$$$$V2.0)	12900
CC[C@H](C)[C@H](NC(=O)[C@H](CCC(N)=O)NC(=O)[C@H](CCCNC(=N)N)NC(=O)[C@H](Cc1c[nH]cn1)NC(=O)[C@@H]1CSSC[C@H](NC(=O)[C@@H](N)CC(N)=O)C(=O)N1)C(=O)N[C@H]1CSSC[C@@H](C(N)=O)NC1=O (HELM PEPTIDE1{N.C.C.H.R.Q.I.C.C.[am]}$PEPTIDE1,PEPTIDE1,2:R3-3:R3|PEPTIDE1,PEPTIDE1,8:R3-9:R3$$$V2.0)	137
N=C(N)NCCC[C@@H](NC(=O)[C@@H](CCCNC(=N)N)NC(=O)[C@@H]1CCCN1C(=O)c1ccccc1)C(=O)N[C@@H](CCC(N)=O)C(=O)N[C@@H](CC1CCCCC1)C(=O)N1C[C@@H]2C[C@H]1C(=O)N[C@H](C(N)=O)CSS2	786
CN(C(=O)[C@H](CC1CCCCC1)NC(=O)[C@H](CCC(N)=O)NC(=O)[C@@H](CCCNC(=N)N)NC(=O)[C@@H](CCCNC(=N)N)NC(=O)[C@@H]1CCCN1C(=O)c1ccccc1)[C@H]1CSSC[C@@H](C(N)=O)NC1=O	15
N=C(N)NCCC[C@@H](NC(=O)[C@@H]1CCC(=O)N1)C(=O)N[C@H](CCCNC(=N)N)C(=O)N[C@@H](CCC(N)=O)C(=O)N[C@@H](CC1CCCCC1)C(=O)N[C@H]1CCSSC[C@@H](C(N)=O)NC1=O	783
N=C(N)NCCC[C@@H](NC(=O)[C@@H](CCCNC(=N)N)NC(=O)[C@@H]1CCCN1C(=O)c1ccccc1)C(=O)N[C@@H](CCC(N)=O)C(=O)N[C@@H](CC1CCCCC1)C(=O)N1CCSSC[C@@H](C(N)=O)NC(=O)C1	199
N=C(N)NCCC[C@@H](NC(=O)Cc1cccc(Br)c1)C(=O)N[C@H](CCCNC(=N)N)C(=O)N[C@@H](CCC(N)=O)C(=O)N[C@@H](CC1CCCCC1)C(=O)N[C@H]1CSSC[C@@H](C(N)=O)NC1=O	1.2

Structure (SMILES)	Ki [nM]
CC(C)C[C@H](NC(=O)[C@@H](CCCNC(=N)N)NC(=O)[C@@H](CCCNC(=N)N)NC(=O)[C@@H]1CCCN1C(=O)c1ccccc1)C(=O)N[C@@H](CC1CCCCC1)C(=O)N[C@H]1CSSC[C@@H](C(N)=O)NC1=O	1.4
C[C@H](NC(=O)[C@@H](CCCNC(=N)N)NC(=O)[C@@H](CCCNC(=N)N)NC(=O)[C@@H]1CCCN1C(=O)c1ccccc1)C(=O)N[C@@H](CC1CCCCC1)C(=O)N[C@H]1CSSC[C@@H](C(N)=O)NC1=O	0.29
N=C(N)NCCC[C@@H](NC(=O)c1cccc(Br)c1)C(=O)N[C@H](CCCNC(=N)N)C(=O)N[C@@H](CCC(N)=O)C(=O)N[C@@H](CC1CCCCC1)C(=O)N[C@H]1CSSC[C@@H](C(N)=O)NC1=O	5.3
CC(C)[C@H](NC(=O)[C@H](CCC(N)=O)NC(=O)[C@H](CCCNC(=N)N)NC(=O)[C@H](CCCNC(=N)N)NC(=O)[C@@H]1CSSC[C@H](NC(=O)[C@@H](N)CC(N)=O)C(=O)N1)C(=O)N[C@H]1CSSC[C@@H](C(N)=O)NC1=O (HELM PEPTIDE1{N.C.C.R.R.Q.V.C.C.[am]}$PEPTIDE1,PEPTIDE1,2:R3-3:R3|PEPTIDE1,PEPTIDE1,8:R3-9:R3$$$V2.0)	664
CC[C@H](C)[C@H](NC(=O)[C@H](CCC(N)=O)NC(=O)[C@H](CCCNC(=N)N)NC(=O)[C@H](CCCNC(=N)N)NC(=O)[C@@H]1CSSC[C@H](NC(=O)[C@@H](N)Cc2ccc(O)cc2)C(=O)N1)C(=O)N[C@H]1CSSC[C@@H](C(N)=O)NC1=O (HELM PEPTIDE1{Y.C.C.R.R.Q.I.C.C.[am]}$PEPTIDE1,PEPTIDE1,2:R3-3:R3|PEPTIDE1,PEPTIDE1,8:R3-9:R3$$$V2.0)	40.3
N=C(N)NCCC[C@@H](NC(=O)[C@@H](CCCNC(=N)N)NC(=O)[C@@H]1CCCN1C(=O)c1ccccc1)C(=O)N[C@@H](CCC(=O)O)C(=O)N[C@@H](CC1CCCCC1)C(=O)N[C@H]1CSSC[C@@H](C(N)=O)NC1=O	19.4
CC[C@H](C)[C@H](NC(=O)[C@H](CCC(N)=O)NC(=O)[C@H](CCCCN)NC(=O)[C@H](CCCNC(=N)N)NC(=O)[C@@H]1CSSC[C@H](NC(=O)[C@@H](N)CC(N)=O)C(=O)N1)C(=O)N[C@H]1CSSC[C@@H](C(N)=O)NC1=O (HELM PEPTIDE1{N.C.C.R.K.Q.I.C.C.[am]}$PEPTIDE1,PEPTIDE1,2:R3-3:R3|PEPTIDE1,PEPTIDE1,8:R3-9:R3$$$V2.0)	208
N=C(N)NCCC[C@@H](NC(=O)[C@@H](CCCNC(=N)N)NC(=O)[C@@H]1CCCN1C(=O)c1ccccc1)C(=O)N[C@@H](CC1CCCCC1)C(=O)N[C@H]1CSSCC(C(N)=O)NC1=O (single isomer, unassigned)	60
CC[C@H](C)[C@H](NC(=O)[C@H](CCC(N)=O)NC(=O)[C@H](C)NC(=O)[C@H](CCCNC(=N)N)NC(=O)[C@@H]1CSSC[C@H](NC(=O)[C@@H](N)CC(N)=O)C(=O)N1)C(=O)N[C@H]1CSSC[C@@H](C(N)=O)NC1=O (HELM PEPTIDE1{N.C.C.R.A.Q.I.C.C.[am]}$PEPTIDE1,PEPTIDE1,2:R3-3:R3|PEPTIDE1,PEPTIDE1,8:R3-9:R3$$$V2.0)	406
CC[C@H](C)[C@H](NC(=O)[C@H](CCC(N)=O)NC(=O)[C@H](CCCNC(=N)N)NC(=O)[C@H](C)NC(=O)[C@@H]1CSSC[C@H](NC(=O)[C@@H](N)CC(N)=O)C(=O)N1)C(=O)N[C@H]1CSSC[C@@H](C(N)=O)NC1=O (HELM PEPTIDE1{N.C.C.A.R.Q.I.C.C.[am]}$PEPTIDE1,PEPTIDE1,2:R3-3:R3|PEPTIDE1,PEPTIDE1,8:R3-9:R3$$$V2.0)	170
N=C(N)NCCC[C@@H](NC(=O)[C@@H]1CCC(=O)N1)C(=O)N[C@H](CCCNC(=N)N)C(=O)N[C@@H](CCC(N)=O)C(=O)N[C@@H](CC1CCCCC1)C(=O)N[C@H]1CCSSCC[C@@H](C(N)=O)NC1=O	241
N=C(N)NCCC[C@@H](NC(=O)[C@@H](CCCNC(=N)N)NC(=O)[C@@H]1CCCN1C(=O)c1ccccc1)C(=O)N[C@@H](CCC(N)=O)C(=O)N[C@@H](CC1CCCCC1)C(=O)N[C@H]1CSSC[C@@H](C(=O)O)NC1=O	2140
CC[C@H](C)[C@H](NC(=O)[C@H](CCC(N)=O)NC(=O)[C@H](Cc1c[nH]cn1)NC(=O)[C@H](CCCNC(=N)N)NC(=O)[C@@H]1CSSC[C@H](NC(=O)[C@@H](N)CC(N)=O)C(=O)N1)C(=O)N[C@H]1CSSC[C@@H](C(N)=O)NC1=O (HELM PEPTIDE1{N.C.C.R.H.Q.I.C.C.[am]}$PEPTIDE1,PEPTIDE1,2:R3-3:R3|PEPTIDE1,PEPTIDE1,8:R3-9:R3$$$V2.0)	85
N=C(N)NCCC[C@@H](NC(=O)c1cccc(Cl)c1)C(=O)N[C@H](CCCNC(=N)N)C(=O)N[C@@H](CCC(N)=O)C(=O)N[C@@H](CC1CCCCC1)C(=O)N[C@H]1CSSC[C@@H](C(N)=O)NC1=O	6.7
N=C(N)NCCC[C@@H](NC(=O)[C@@H]1CCC(=O)N1)C(=O)N[C@H](CCCNC(=N)N)C(=O)N[C@@H](CCC(N)=O)C(=O)N[C@@H](CC1CCCCC1)C(=O)N[C@H]1CSSCC[C@@H](C(N)=O)NC1=O	1570
N=C(N)NCCC[C@@H](NC(=O)Cc1ccc(F)cc1)C(=O)N[C@H](CCCNC(=N)N)C(=O)N[C@@H](CCC(N)=O)C(=O)N[C@@H](CC1CCCCC1)C(=O)N[C@H]1CSSC[C@@H](C(N)=O)NC1=O	1.2
